Experimental data as given in ChEMBL document CHEMBL3352732, “Nannozinones and sorazinones, unprecedented pyrazinones from myxobacteria” (J Nat Prod, 2014).
Converted amounts (≈) assume the structure as drawn.

Experiments:
[1] = tested on: Escherichia coli; experiment: Antimicrobial activity against Escherichia coli 1116 after 24 to 48 hrs by serial dilution method; format: functional
Procedure, shortened: (§1)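 Compounds from 1 mg/mL stock, 2 and 20 μL aliquots, serially diluted 1:1 in 0.15 mL medium in microtiter plates. Shaken at 160 rpm, 30 °C, 24−48 h. MIC is the lowest concentration preventing visible growth.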

[2] = tested on: Mucor hiemalis; experiment: Antimicrobial activity against Mucor hiemalis 2656 after 24 to 48 hrs by serial dilution method; format: functional
Procedure, shortened: (§2)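 Yeasts and filamentous fungi tested in MYC medium (1.0% glucose, 1.0% phytone peptone, 50 mM HEPES, pH 7.0). Aliquots of 2 and 20 μL from 1 mg/mL stock, 1:1 serial dilution in 0.15 mL medium in microtiter plates. Incubated at 30 °C with shaking at 160 rpm for 24−48 h. MIC read as the lowest concentration with no visible growth.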

[3] = tested on: Nocardia sp.; experiment: Antimicrobial activity against Nocardia sp. 43069 after 24 to 48 hrs by serial dilution method; format: functional; procedure, shortened: as §1
[4] = tested on: Mycolicibacterium diernhoferi; experiment: Antimicrobial activity against Mycobacterium diernhoferi 43542 after 24 to 48 hrs by serial dilution method; format: functional; procedure, shortened: as §1
[5] = tested on: A549; experiment: Cytotoxicity against human A549 cells by MTT assay; format: functional, cell-based
Procedure, shortened: (§3)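 MTT assay in 96-well plates, giving IC50. Media: DMEM for KB-3-1, A431, A549 and L929; F12K for PC-3; RPMI for MCF-7; EBM-2 for HUVEC; McCoy's for SKOV-3. All media had 10% FBS, and cells were kept at 37 °C under 10% CO2. Methanol served as negative control and epothilone A as positive control.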

[6] = tested on: Staphylococcus aureus; experiment: Antimicrobial activity against Staphylococcus aureus 346 after 24 to 48 hrs by serial dilution method; format: functional; procedure, shortened: as §1
[7] = tested on: L929; experiment: Cytotoxicity against mouse L929 cells by MTT assay; format: functional, cell-based; procedure, shortened: as §3
[8] = tested on: Pseudomonas aeruginosa; experiment: Antimicrobial activity against Pseudomonas aeruginosa 50071 after 24 to 48 hrs by serial dilution method; format: functional; procedure, shortened: as §1
[9] = tested on: MCF7; experiment: Cytotoxicity against human MCF7 cells by MTT assay; format: functional, cell-based; procedure, shortened: as §3
[10] = Cytotoxicity against human KB3-1 cells by MTT assay; format: functional, cell-based; conditions: KB 3-1; procedure, shortened: as §3
[11] = tested on: Trichosporon oleaginosus; experiment: Antimicrobial activity against Trichosporon oleaginosus 11815 after 24 to 48 hrs by serial dilution method; format: functional; conditions: Cutaneotrichosporon oleaginosum; procedure, shortened: as §2
[12] = tested on: Chromobacterium violaceum; experiment: Antimicrobial activity against Chromobacterium violaceum 30191 after 24 to 48 hrs by serial dilution method; format: functional; procedure, shortened: as §1
[13] = tested on: Saccharomyces cerevisiae; experiment: Antimicrobial activity against Saccharomyces cerevisiae 70449 after 24 to 48 hrs by serial dilution method; format: functional; procedure, shortened: as §2
[14] = Cytotoxicity against human SKOV3 cells by MTT assay; format: functional, cell-based; conditions: SK-OV-3; procedure, shortened: as §3
[15] = tested on: Wickerhamomyces anomalus; experiment: Antimicrobial activity against Wickerhamomyces anomalus 6766 after 24 to 48 hrs by serial dilution method; format: functional; procedure, shortened: as §2
[16] = Cytotoxicity against human PC3 cells by MTT assay; format: functional, cell-based; conditions: PC-3; procedure, shortened: as §3
[17] = tested on: Paenibacillus polymyxa; experiment: Antimicrobial activity against Paenibacillus polymyxa 36 after 24 to 48 hrs by serial dilution method; format: functional; procedure, shortened: as §1
[18] = tested on: Candida albicans; experiment: Antimicrobial activity against Candida albicans 1665 after 24 to 48 hrs by serial dilution method; format: functional; procedure, shortened: as §2
[19] = tested on: HUVEC; experiment: Cytotoxicity against HUVEC cells by MTT assay; format: functional, cell-based; conditions: Homo sapiens; procedure, shortened: as §3
[20] = tested on: A-431; experiment: Cytotoxicity against human A431 cells by MTT assay; format: functional, cell-based; procedure, shortened: as §3

| Compound | MIC [1] [µg/mL] | MIC [2] [µg/mL] | MIC [3] [µg/mL] | MIC [4] [µg/mL] | IC50 [5] [µM] | MIC [6] [µg/mL] | IC50 [7] [µM] | MIC [8] [µg/mL] | IC50 [9] [µM] | IC50 [10] [µM] | MIC [11] [µg/mL] | MIC [12] [µg/mL] | MIC [13] [µg/mL] | IC50 [14] [µM] | MIC ([15]; Hansenula anomala) [µg/mL] | IC50 [16] [µM] | MIC [17] [µg/mL] | MIC [18] [µg/mL] | IC50 [19] [µM] | IC50 [20] [µM] | further results |
| --- | --- | --- | --- | --- | --- | --- | --- | --- | --- | --- | --- | --- | --- | --- | --- | --- | --- | --- | --- | --- | --- |
| COC(=O)c1c[nH]c2ccccc12 | > 66.6 | > 66.6 | 33.3 (≈ 190 µM) | > 66.6 | > 56.8 | > 66.6 | > 56.8 | > 66.6 | > 56.8 | > 56.8 | > 66.6 | > 66.6 | > 66.6 | > 56.8 | > 66.6 | > 56.8 | > 66.6 | > 66.6 |  |  |  |
| NYSTATIN |  | 2.1 |  |  |  |  |  |  |  |  | 4.2 |  | 16.6 |  |  |  |  | 8.3 |  |  | MIC [15]: 16.6 µg/mL |
| COC(=O)[C@H](CCCCN(O)C(=O)/C=C/c1ccccc1)NC(=O)CC(O)(CC(=O)N[C@@H](CCCCN(O)C(=O)/C=C/c1ccccc1)C(=O)OC)C(=O)O | > 66.6 | > 66.6 | > 66.6 | > 66.6 | 0.12 | > 66.6 | 1.82 | > 66.6 | 0.22 | 0.05 | 66.6 (≈ 86.6 µM) | > 66.6 | > 66.6 | 1.95 | > 66.6 | 0.19 | > 66.6 | 33.3 (≈ 43.3 µM) | 0.05 | 0.1 |  |
| Cc1nc(Cc2ccccc2)c(O)nc1Cc1ccccc1 | > 66.6 | > 66.6 | 67 (≈ 231 µM) | > 66.6 | > 34.5 | > 66.6 | > 34.5 | > 66.6 | > 34.5 | > 34.5 | > 66.6 | > 66.6 | > 66.6 | > 34.5 | > 66.6 | > 34.5 | > 66.6 | > 66.6 |  |  |  |
| CN(C)[C@@H]1C(O)=C(C(N)=O)C(=O)[C@@]2(O)C(O)=C3C(=O)c4c(O)cccc4[C@@](C)(O)[C@H]3[C@H](O)[C@@H]12.Cl [OXYTETRACYCLINE HYDROCHLORIDE] | 0.42 |  | 0.52 | 0.52 |  | 0.52 |  |  |  |  |  | 1 |  |  |  |  | 6.7 |  |  |  |  |
| Cc1ccn2c(=O)c3cccn3c(=O)c12 | > 66.6 | > 66.6 | 16.6 (≈ 82.9 µM) | > 66.6 | > 50 | > 66.6 | > 50 | > 66.6 | > 50 | > 50 | > 66.6 | > 66.6 | > 66.6 | > 50 | 66.6 (≈ 333 µM) | > 50 | > 66.6 | > 66.6 |  |  |  |
| C/C(=C\c1csc(C)n1)[C@@H]1C[C@@H]2O[C@@H]2CCC[C@H](C)[C@H](O)[C@@H](C)C(=O)C(C)(C)[C@@H](O)CC(=O)O1 [EPOTHILONE A] |  |  |  |  |  |  | 0.0077 |  | 0.0022 | 0.0096 |  |  |  | 0.0013 |  | 0.0024 |  |  |  |  |  |
| O=c1cnc(CCc2ccccc2)c2n1CCC2 | 66.6 (≈ 277 µM) | 33.3 (≈ 139 µM) | 66.6 (≈ 277 µM) | 33.3 (≈ 139 µM) | > 41.5 | 66.6 (≈ 277 µM) | > 41.5 | 66.6 (≈ 277 µM) | > 41.5 | > 41.5 | 66.6 (≈ 277 µM) | 66.6 (≈ 277 µM) | 66.6 (≈ 277 µM) | > 41.5 | > 66.6 | > 41.5 | 66.6 (≈ 277 µM) | 33.3 (≈ 139 µM) | > 41.5 | > 41.5 |  |
| GENTAMICIN |  |  |  |  |  |  |  | 42 |  |  |  |  |  |  |  |  |  |  |  |  |  |
| CC(=O)c1c(Cc2ccccc2)[nH]c(=O)c2cccn12 | > 66.6 | > 66.6 | 66.6 (≈ 250 µM) | > 66.6 | 8.7 | > 66.6 | > 37.6 | > 66.6 | 14.1 | 5.3 | > 66.6 | > 66.6 | > 66.6 | 2.4 | > 66.6 | 16.9 | > 66.6 | > 66.6 | 15.5 | 8.45 |  |
